Results from ChEMBL document CHEMBL1129623, “Effects of multidrug resistance (MDR1) P-glycoprotein expression levels and coordination metal on the cytotoxic potency of multidentate (N4O2) (ethylenediamine)bis[propyl(R-benzylimino)]metal(III) cations” (1996).
The source made the active and inactive calls. No cut-off for these calls is given here.

Columns and labels:
[1] = test system: KB 3-1; assay: Compound was tested for cytotoxic lethal concentration on R-ENBPI Al(III) complexs in human drug sensitive (KB-3-1)cells. parentheses value indicates SEM; assay type: functional; conditions: read-out: LC50 (the source's name)
How it was run: (§1)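 Parental KB-3-1 human epidermal carcinoma cells, no immunodetectable P-glycoprotein, 5000/well in 5% FBS medium, 4 h recovery. Complex was added in triplicate wells up to 100 μM, 72 h at 37 °C, 5% CO2. Cells were TCA-fixed and stained with 0.4% SRB, dye dissolved in 10 mM Tris, A490–450. LC50 was from a sigmoid fit of survival versus vehicle control, Smin constrained to zero.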

[2] = test system: KB 3-1; assay: Compound was tested for cytotoxic lethal concentration on R-ENBPI […] complexs in human drug sensitive (KB-3-1)cells. parentheses value indicates SEM; assay type: functional; conditions: read-out: LC50 (the source's name); how it was run: as §1
[3] = test system: KB 3-1; assay: Compound was tested for cytotoxic lethal concentration on R-ENBPI In(III) complexs in human drug sensitive (KB-3-1)cells. parentheses value indicates SEM; assay type: functional; conditions: read-out: LC50 (the source's name); how it was run: as §1
[4] = test system: KB 3-1; assay: (§2) Compound was tested for dependency on R-ENBPI Fe(III) complex in human drug sensitive (KB-3-1)cells.; assay type: functional; conditions: read-out: LC50 (the source's name)
How it was run: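 Parameter dependency from the sigmoid fit S={(Smax−Smin)/[1+(C/LC50)^γ]}+Smin of KB-3-1 SRB survival data: 72 h exposure, triplicate wells, up to 100 μM, Smin constrained to zero. It is used to judge overparameterization of the fitted curve.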

[5] = test system: KB 3-1; assay: Compound was tested for dependency on R-ENBPI Al(III) complexs in human drug sensitive (KB-3-1)cells.; assay type: functional
How it was run: (§3)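 KB-3-1 cells were plated at 5000/well in 5% FBS medium and allowed 4 h to recover. Complexes were added in triplicate at concentrations up to 100 μM, then incubated 72 h at 37 °C, 5% CO2. Cells were TCA-fixed and stained with SRB, read at 490–450 nm, and expressed as % of vehicle control. A sigmoid fit with Smin constrained to zero gave LC50 and fit dependencies.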

[6] = test system: KB 3-1; assay: as §2; assay type: functional; how it was run: as §3
[7] = test system: KB 3-1; assay: Compound was tested for dependency on R-ENBPI Ga(III) complexs in human drug sensitive (KB-3-1)cells.; assay type: functional; how it was run: as §3
[8] = test system: KB 3-1; assay: Compound was tested for dependency on R-ENBPI In(III) complexs in human drug sensitive (KB-3-1)cells.; assay type: functional; how it was run: as §3
[9] = test system: KB; assay: Compound was tested for coefficient of variation percent on R-ENBPI Al(III) complex in multi drug resistant (KB-8-5) cells; NA=not applicable; assay type: functional, cell-based; conditions: Homo sapiens
How it was run: (§4)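 KB-8-5 multidrug-resistant cells were kept drug-free for 96 h, then plated at 5000/well in 5% FBS medium and allowed 4 h to recover. Complexes were added in triplicate up to 100 μM for 72 h at 37 °C. Survival was read by SRB staining (490–450 nm) relative to vehicle. LC50 came from a sigmoid fit with Smin fixed at zero, giving CV% and dependency statistics.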

[10] = test system: KB; assay: Compound was tested for coefficient of variation percent on R-ENBPI Fe(III) complex in multi drug resistant (KB-8-5) cells; NA=not applicable; assay type: functional, cell-based; conditions: Homo sapiens; how it was run: as §4
[11] = test system: KB; assay: Compound was tested for coefficient of variation percent on R-ENBPI Ga(III) complex in multi drug resistant (KB-8-5) cells; NA=not applicable; assay type: functional, cell-based; conditions: Homo sapiens; how it was run: as §4
[12] = test system: KB; assay: Compound was tested for cytotoxic lethal concentration on R-ENBPI Al(III) complex in multi drug resistant (KB-8-5)cells.; assay type: functional; conditions: Homo sapiens, read-out: LC50 (the source's name)
How it was run: (§5)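 KB-8-5 cells are colchicine-selected and express modest MDR1 P-glycoprotein. They were kept in drug-free medium for 96 h, then plated at 5000/well in 5% FBS medium and allowed 4 h recovery. Complex was added in triplicate up to 100 μM, with 72 h at 37 °C, 5% CO2. Read-out was SRB staining after TCA fixation, A490–450. LC50 came from a sigmoid fit (Smin=0) of survival relative to vehicle. Values ≥100 μM were not fitted.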

[13] = test system: KB; assay: Compound was tested for cytotoxic lethal concentration on R-ENBPI Fe(III) complex in multi drug resistant (KB-8-5) cells; NA=not applicable; assay type: functional, cell-based; conditions: Homo sapiens; how it was run: as §5
[14] = test system: KB; assay: Compound was tested for cytotoxic lethal concentration on R-ENBPI Ga(III) complex in multi drug resistant (KB-8-5) cells; NA=not applicable; assay type: functional, cell-based; conditions: Homo sapiens; how it was run: as §5
[15] = test system: KB; assay: Compound was tested for cytotoxic lethal concentration on R-ENBPI In(III) complex in multi drug resistant (KB-8-5)cells.; assay type: functional; conditions: Homo sapiens, read-out: LC50 (the source's name); how it was run: as §5
[16] = test system: KB; assay: Compound was tested for dependency on R-ENBPI Al(III) complex in multi drug resistant (KB-8-5) cells; NA=not applicable; assay type: functional, cell-based; conditions: Homo sapiens; how it was run: as §4
[17] = test system: KB; assay: Compound was tested for dependency on R-ENBPI Fe(III) complex in multi drug resistant (KB-8-5) cells; NA=not applicable; assay type: functional, cell-based; conditions: Homo sapiens; how it was run: as §4
[18] = test system: KB; assay: Compound was tested for dependency on R-ENBPI Ga(III) complex in […] (KB-8-5) cells; NA=not applicable; assay type: functional, cell-based; how it was run: as §4
[19] = test system: KB; assay: Compound was tested for dependency on R-ENBPI In(III) complex in multi drug resistant (KB-8-5)cells.; assay type: functional, Homo sapiens; how it was run: as §4
[20] = test system: KB 3-1; assay: Compound was tested for cytotoxic lethal concentration on R-ENBPI […] complexs in human drug sensitive (KB-3-1)cells parentheses value indicates SEM; assay type: functional; conditions: read-out: LC50 (the source's name); how it was run: as §1
[21] = test system: KB; assay: Compound was tested for cytotoxic lethal concentration on R-ENBPI Fe(III) complex in multi drug resistant (KB-8-5)cells.; assay type: functional; conditions: Homo sapiens, read-out: LC50 (the source's name); how it was run: as §5
[22] = test system: KB; assay: Compound was tested for cytotoxic lethal concentration on R-ENBPI Ga(III) complex in multi drug resistant (KB-8-5)cells.; assay type: functional; conditions: Homo sapiens, read-out: LC50 (the source's name); how it was run: as §5
[23] = test system: KB; assay: Compound was tested for dependency on R-ENBPI Al(III) complex in multi drug resistant (KB-8-5)cells.; assay type: functional, Homo sapiens; how it was run: as §4
[24] = test system: KB; assay: Compound was tested for dependency on R-ENBPI Ga(III) complex in […] (KB-8-5) cells.; assay type: functional; how it was run: as §4
[25] = test system: KB 3-1; assay: Compound was tested for cytotoxic lethal concentration on R-ENBPI Al(III) complexs in human drug sensitive (KB-3-1)cells; assay type: functional; conditions: read-out: LC50 (the source's name); how it was run: as §1

With COc1cc(O)c(/C=N/CCCN2CCN(CCC/N=C/c3c(O)cc(OC)cc3OC)C2c2c(O)cc(OC)cc2OC)c(OC)c1 as the molecule, how does the CC50 [1] read?
Its CC50 is under 1.4 µM.

And the CC50 [2]?
The CC50 was 3.7 µM.

What about the CC50 [3] of the same molecule?
The CC50 was 63.8 µM.

What about the CC50 [4] of the same molecule?
Its CC50 is under 1.1 µM.

What about the Dependency [5] of the same molecule?
The Dependency was 0.39.

And the Dependency [6]?
Its Dependency is 0.23.

And the Dependency [7]?
Its Dependency is 0.34.

What about the Dependency [8] of the same molecule?
The Dependency was 0.38.

What about the CV [9] of the same molecule?
Its CV is “inactive”.

What about the CV [10] of the same molecule?
Its CV is “inactive”.

And the CV [11]?
Its CV is “inactive”.

What about the CC50 [12] of the same molecule?
The CC50 was over 100 µM.

And the LC50 [13]?
The LC50 was “inactive”.

And the LC50 [14]?
The LC50 was “inactive”.

What about the CC50 [15] of the same molecule?
Its CC50 is 61.8 µM.

And the Dependency [16]?
The Dependency was “inactive”.

What about the Dependency [17] of the same molecule?
The Dependency was “inactive”.

And the Dependency [18]?
The Dependency was “inactive”.

What about the Dependency [19] of the same molecule?
The Dependency was 0.38.

With COc1cccc(/C=N/CCCN2CCN(CCC/N=C/c3cccc(OC)c3O)C2c2cccc(OC)c2O)c1O as the molecule, how does the CC50 [20] read?
Its CC50 is under 42.6 µM.

What about the CC50 [3] of the same molecule?
Its CC50 is 16.6 µM.

And the CC50 [4]?
The CC50 was 9 µM.

What about the Dependency [5] of the same molecule?
The Dependency was 0.46.

What about the Dependency [6] of the same molecule?
Its Dependency is 0.68.

What about the Dependency [7] of the same molecule?
The Dependency was 0.45.

And the Dependency [8]?
The Dependency was 0.41.

What about the CV [10] of the same molecule?
Its CV is “inactive”.

What about the CC50 [12] of the same molecule?
Its CC50 is under 27.5 µM.

And the CC50 [21]?
Its CC50 is over 100 µM.

What about the CC50 [22] of the same molecule?
Its CC50 is under 110 µM.

And the CC50 [15]?
Its CC50 is 24.2 µM.

What about the Dependency [23] of the same molecule?
The Dependency was 0.33.

And the Dependency [17]?
Its Dependency is “inactive”.

And the Dependency [24]?
The Dependency was 0.39.

What about the Dependency [19] of the same molecule?
The Dependency was 0.36.

What about the CC50 [25] of the same molecule?
The CC50 was 11.4 µM.
